The source of these data is ChEMBL document CHEMBL2424622, “Development of amino-pyrimidine inhibitors of c-Jun N-terminal kinase (JNK): kinase profiling guided optimization of a 1,2,3-benzotriazole lead” (Bioorg Med Chem Lett, 2013).

In data set [1] the target is Mitogen-activated protein kinase 3 (Homo sapiens, UniProt P27361). Put plainly: Competitive binding affinity to ERK1 (unknown origin) at 10 uM in presence of ATP relative to control. The essentials:
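In vitro ATP-site competition binding assay, part of profiling against a diverse panel of 128 kinases. Each compound was tested at a single concentration of 10 µM. Kinome selectivity was summarized as S15 selectivity scores.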

Data set [2] addresses Mitogen-activated protein kinase kinase kinase kinase 4 (Homo sapiens) (UniProt O95819). Put plainly: Competitive binding affinity to MAP4K4 (unknown origin) at 10 uM in presence of ATP relative to control.
The target of data set [3] is Serine/threonine-protein kinase 24 (Homo sapiens) (UniProt Q9Y6E0). Put plainly: Competitive binding affinity to STK24 (unknown origin) at 10 uM in presence of ATP relative to control.
In data set [4] the test system is Tyrosine-protein kinase ABL1 (Homo sapiens), P00519 [Y253F]. Put plainly: Competitive binding affinity to ABL1 Y253F mutant (unknown origin) at 10 uM in presence of ATP relative to control.
In data set [5] the target is Serine/threonine-protein kinase 25 (Homo sapiens) (UniProt O00506). Put plainly: Competitive binding affinity to STK25 (unknown origin) at 10 uM in presence of ATP relative to control.
Data set [6] deals with T1, Serine/threonine-protein kinase STK11 (Homo sapiens) (UniProt Q15831).
T1 sequence (whole entry): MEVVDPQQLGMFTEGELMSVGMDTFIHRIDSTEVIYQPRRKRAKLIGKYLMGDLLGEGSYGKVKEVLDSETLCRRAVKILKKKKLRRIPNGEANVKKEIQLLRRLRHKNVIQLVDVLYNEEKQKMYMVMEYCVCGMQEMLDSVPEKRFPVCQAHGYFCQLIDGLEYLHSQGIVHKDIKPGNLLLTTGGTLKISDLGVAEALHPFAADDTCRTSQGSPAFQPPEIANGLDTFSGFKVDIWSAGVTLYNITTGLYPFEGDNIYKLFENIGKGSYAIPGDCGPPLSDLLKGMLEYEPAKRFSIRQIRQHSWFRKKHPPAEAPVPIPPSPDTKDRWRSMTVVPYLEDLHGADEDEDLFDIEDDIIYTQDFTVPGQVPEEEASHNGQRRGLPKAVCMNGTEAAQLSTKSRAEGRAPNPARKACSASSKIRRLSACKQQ
Put plainly: Competitive binding affinity to STK11 (unknown origin) at 10 uM in presence of ATP relative to control.

Data set [7] addresses Serine/threonine-protein kinase 10 (Homo sapiens) (UniProt O94804). Put plainly: Competitive binding affinity to STK10 (unknown origin) at 10 uM in presence of ATP relative to control.
Data set [8] addresses Activated CDC42 kinase 1 (Homo sapiens) (UniProt Q07912). Put plainly: Competitive binding affinity to ACK1 (unknown origin) at 10 uM in presence of ATP relative to control.
Data set [9] deals with Serine/threonine-protein kinase ULK3 (Mus musculus) (UniProt Q3U3Q1). Put plainly: Competitive binding affinity to mouse ULK3 at 10 uM in presence of ATP relative to control.
Serine/threonine-protein kinase ULK3 (Mus musculus), sequence (Q3U3Q1 whole entry): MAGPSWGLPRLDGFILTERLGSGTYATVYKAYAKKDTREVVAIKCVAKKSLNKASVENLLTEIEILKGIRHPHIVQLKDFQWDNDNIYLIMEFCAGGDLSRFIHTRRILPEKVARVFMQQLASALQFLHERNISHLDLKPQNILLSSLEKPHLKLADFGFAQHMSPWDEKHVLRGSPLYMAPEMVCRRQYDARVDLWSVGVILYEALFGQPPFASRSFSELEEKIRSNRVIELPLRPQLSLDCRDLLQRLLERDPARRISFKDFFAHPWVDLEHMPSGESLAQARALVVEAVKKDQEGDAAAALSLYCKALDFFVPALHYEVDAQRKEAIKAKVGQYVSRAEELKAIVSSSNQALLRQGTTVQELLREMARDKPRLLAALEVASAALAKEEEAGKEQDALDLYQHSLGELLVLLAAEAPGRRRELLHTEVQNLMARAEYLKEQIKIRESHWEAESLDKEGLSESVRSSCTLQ
Data set [10] can be described thus: AUC (0 to infinity) in Hanover-Wistar rat at 2 mg/kg, po. Particulars: plasma. The arrangement: time infinity, dose 2 mg/kg, route oral. It is filed as ADME, organism-based.
The target in data set [11] is Death-associated protein kinase 3 (Homo sapiens, UniProt O43293). Put plainly: Binding affinity to DAPK3 (unknown origin).
The target in a further data set is LIM domain kinase 2 (Homo sapiens, UniProt P53671). Put plainly: Binding affinity to LIMK2 (unknown origin).
In data set [12] the target is MAP kinase-interacting serine/threonine-protein kinase 1 (Homo sapiens, UniProt Q9BUB5). Put plainly: Binding affinity to MKNK1 (unknown origin).
A short description of data set [13]: Intrinsic clearance in human liver microsomes measured per mg of protein. The data set is classed as ADME, Microsome. To be noted: read-out: CLH. In general terms: Liver microsomes are a subcellular fraction often used to study metabolism.
Data set [14] addresses Glycogen synthase kinase-3 alpha (Homo sapiens, UniProt P49840). Put plainly: Binding affinity to GSK3A (unknown origin).
A short description of data set [15]: AUC (0 to infinity) in Hanover-Wistar rat at 20 mg/kg, po. It is filed as ADME, organism-based. Details: time infinity, dose 20 mg/kg, route oral. Particulars: plasma.
Data set [16] deals with Calcium/calmodulin-dependent protein kinase type 1 (Homo sapiens, UniProt Q14012). Put plainly: Binding affinity to CAMK1 (unknown origin).
Calcium/calmodulin-dependent protein kinase type 1, sequence (Q14012 whole entry): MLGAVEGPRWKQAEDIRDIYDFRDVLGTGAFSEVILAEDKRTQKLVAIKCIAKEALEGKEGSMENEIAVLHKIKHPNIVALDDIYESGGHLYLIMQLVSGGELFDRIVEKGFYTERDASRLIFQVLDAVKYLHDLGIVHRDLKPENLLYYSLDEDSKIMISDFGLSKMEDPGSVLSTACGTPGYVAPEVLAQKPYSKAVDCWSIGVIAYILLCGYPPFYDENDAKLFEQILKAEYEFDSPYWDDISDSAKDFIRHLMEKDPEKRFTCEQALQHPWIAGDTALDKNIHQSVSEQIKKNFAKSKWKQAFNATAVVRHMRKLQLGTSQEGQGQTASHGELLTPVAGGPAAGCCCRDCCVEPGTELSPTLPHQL
Data set [17] is described as follows: AUC (0 to infinity) in Hanover-Wistar rat at 0.5 mg/kg, iv. It is filed as ADME, organism-based. The arrangement: dose 0.5 mg/kg, route intravenous, time infinity. Particulars: plasma.
Data set [18] has as its target Interferon-induced, double-stranded RNA-activated protein kinase (Homo sapiens, UniProt P19525). Put plainly: Binding affinity to PRKR (unknown origin).
The nature of data set [19]: Half life in Hanover-Wistar rat at 20 mg/kg, po. The arrangement: dose 20 mg/kg, route oral. Particulars: in vivo. It is filed as ADME, organism-based.
For a further data set, the target named is MAP kinase p38 (Homo sapiens, UniProt O15264+Q15759+Q16539+P53778). Put plainly: Inhibition of p38 (unknown origin)-dependent HSP27 phosphorylation by cell-based assay.
Data set [20] addresses Atypical kinase COQ8B, mitochondrial (Homo sapiens, UniProt Q96D53). Put plainly: Binding affinity to ADCK4 (unknown origin).
The target in data set [21] is Mitogen-activated protein kinase 10 (Homo sapiens, UniProt P53779). Put plainly: Binding affinity to JNK3 (unknown origin).
In data set [22] the target is Glycogen synthase kinase-3 beta (Homo sapiens, UniProt P49841). Put plainly: Binding affinity to GSK3B (unknown origin).
In data set [23] the target is Platelet-derived growth factor receptor beta (Homo sapiens, UniProt P09619). Put plainly: Binding affinity to PDGFRB (unknown origin).
Data set [24] in a line: Half life in Hanover-Wistar rat at 0.5 mg/kg, iv. The data set is classed as ADME, organism-based. The arrangement: dose 0.5 mg/kg, route intravenous. To be noted: in vivo.
In data set [25] the target is Mitogen-activated protein kinase 11 (Homo sapiens, UniProt Q15759). Put plainly: Binding affinity to p38-beta (unknown origin).
Data set [26] addresses Citron Rho-interacting kinase (Homo sapiens, UniProt O14578). Put plainly: Binding affinity to CIT (unknown origin).
Another data set has as its system Rattus norvegicus. Put plainly: Cmax in Hanover-Wistar rat at 2 mg/kg, po. Particulars: in vivo. Details: dose 2 mg/kg, route oral. The data set is classed as ADME, organism-based.
Data set [27] is described as follows: Intrinsic permeability from basolateral to apical side in human Caco2 cells at 10 uM. The data set is classed as ADME, cell-based. To be noted: Caco-2, read-out: permeability. In general terms: Caco-2 monolayers are a common model of the intestinal barrier.
The nature of data set [28]: Intrinsic permeability from apical to basolateral side in human Caco2 cells at 10 uM. The data set is classed as ADME, cell-based. To be noted: Caco-2, read-out: permeability.
Data set [29] has as its target Mitogen-activated protein kinase 1 (Homo sapiens, UniProt P28482). Put plainly: Binding affinity to ERK2 (unknown origin).
Data set [30] addresses Serine/threonine-protein kinase 17A (Homo sapiens, UniProt Q9UEE5). Put plainly: Binding affinity to DRAK1 (unknown origin).
Data set [31] is described as follows: Clearance in human liver microsomes. It is filed as ADME, Microsome. Particulars: read-out: CLH. The essentials:
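Intrinsic clearance was measured in vitro in human liver microsomes and expressed per mg microsomal protein.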

The target of data set [32] is Ribosomal protein S6 kinase alpha-1 (Homo sapiens, UniProt Q15418). Put plainly: Binding affinity to RPS6KA1 (unknown origin).
In data set [33] the target is Atypical kinase COQ8A, mitochondrial (Homo sapiens, UniProt Q8NI60). Put plainly: Binding affinity to ADCK3 (unknown origin).
The target in data set [34] is Dual specificity mitogen-activated protein kinase kinase 6 (Homo sapiens, UniProt P52564). Put plainly: Binding affinity to MEK6 (unknown origin).
Data set [35] has as its target Mitogen-activated protein kinase 4 (Homo sapiens, UniProt P31152). Put plainly: Binding affinity to ERK4 (unknown origin).

pKd: −log10 of the molar value.

Mitogen-activated protein kinase kinase kinase kinase 4 (Homo sapiens), sequence (O95819 2-1239 limits assumed): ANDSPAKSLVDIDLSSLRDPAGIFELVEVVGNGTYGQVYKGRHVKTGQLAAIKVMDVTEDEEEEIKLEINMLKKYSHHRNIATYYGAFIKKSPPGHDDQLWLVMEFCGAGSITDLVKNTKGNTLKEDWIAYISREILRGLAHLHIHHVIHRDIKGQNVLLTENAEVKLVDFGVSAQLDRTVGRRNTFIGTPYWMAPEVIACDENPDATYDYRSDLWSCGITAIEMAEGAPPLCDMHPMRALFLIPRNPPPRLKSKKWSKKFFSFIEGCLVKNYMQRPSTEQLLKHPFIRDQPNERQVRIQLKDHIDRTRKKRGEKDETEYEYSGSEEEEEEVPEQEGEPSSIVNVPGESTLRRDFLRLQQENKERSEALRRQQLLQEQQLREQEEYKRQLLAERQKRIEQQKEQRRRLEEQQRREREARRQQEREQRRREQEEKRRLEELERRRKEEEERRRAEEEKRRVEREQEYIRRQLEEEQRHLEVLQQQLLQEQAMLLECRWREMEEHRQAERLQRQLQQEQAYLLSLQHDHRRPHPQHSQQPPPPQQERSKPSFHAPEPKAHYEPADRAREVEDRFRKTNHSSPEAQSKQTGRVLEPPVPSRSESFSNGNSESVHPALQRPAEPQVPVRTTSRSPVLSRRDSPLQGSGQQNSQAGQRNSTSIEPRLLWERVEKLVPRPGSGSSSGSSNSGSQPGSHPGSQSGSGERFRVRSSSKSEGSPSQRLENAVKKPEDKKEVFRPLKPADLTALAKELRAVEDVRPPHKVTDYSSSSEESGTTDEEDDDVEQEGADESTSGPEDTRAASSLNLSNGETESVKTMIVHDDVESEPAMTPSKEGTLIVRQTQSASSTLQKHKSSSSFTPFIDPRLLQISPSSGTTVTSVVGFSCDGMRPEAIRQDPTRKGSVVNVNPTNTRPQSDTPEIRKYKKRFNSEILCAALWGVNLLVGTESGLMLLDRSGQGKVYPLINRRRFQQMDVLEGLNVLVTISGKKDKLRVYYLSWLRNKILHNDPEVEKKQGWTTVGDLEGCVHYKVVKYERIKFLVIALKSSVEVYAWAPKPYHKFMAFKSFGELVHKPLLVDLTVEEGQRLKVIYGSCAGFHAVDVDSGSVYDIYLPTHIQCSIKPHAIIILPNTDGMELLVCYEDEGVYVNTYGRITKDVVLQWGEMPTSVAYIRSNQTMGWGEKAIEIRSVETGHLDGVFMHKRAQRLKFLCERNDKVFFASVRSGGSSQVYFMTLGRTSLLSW
Mitogen-activated protein kinase 3, sequence (P27361 whole entry): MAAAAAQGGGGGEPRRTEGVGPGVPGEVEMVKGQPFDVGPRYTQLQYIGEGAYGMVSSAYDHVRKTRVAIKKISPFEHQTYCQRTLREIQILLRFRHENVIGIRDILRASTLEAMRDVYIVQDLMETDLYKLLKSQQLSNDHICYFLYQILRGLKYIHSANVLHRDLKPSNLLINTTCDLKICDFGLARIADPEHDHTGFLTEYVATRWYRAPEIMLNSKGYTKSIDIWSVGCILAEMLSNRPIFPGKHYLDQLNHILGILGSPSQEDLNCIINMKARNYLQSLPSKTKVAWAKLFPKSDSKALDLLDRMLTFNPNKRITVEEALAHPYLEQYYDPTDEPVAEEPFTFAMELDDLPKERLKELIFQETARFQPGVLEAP
Serine/threonine-protein kinase 10 (Homo sapiens), sequence (O94804 whole entry, looked up): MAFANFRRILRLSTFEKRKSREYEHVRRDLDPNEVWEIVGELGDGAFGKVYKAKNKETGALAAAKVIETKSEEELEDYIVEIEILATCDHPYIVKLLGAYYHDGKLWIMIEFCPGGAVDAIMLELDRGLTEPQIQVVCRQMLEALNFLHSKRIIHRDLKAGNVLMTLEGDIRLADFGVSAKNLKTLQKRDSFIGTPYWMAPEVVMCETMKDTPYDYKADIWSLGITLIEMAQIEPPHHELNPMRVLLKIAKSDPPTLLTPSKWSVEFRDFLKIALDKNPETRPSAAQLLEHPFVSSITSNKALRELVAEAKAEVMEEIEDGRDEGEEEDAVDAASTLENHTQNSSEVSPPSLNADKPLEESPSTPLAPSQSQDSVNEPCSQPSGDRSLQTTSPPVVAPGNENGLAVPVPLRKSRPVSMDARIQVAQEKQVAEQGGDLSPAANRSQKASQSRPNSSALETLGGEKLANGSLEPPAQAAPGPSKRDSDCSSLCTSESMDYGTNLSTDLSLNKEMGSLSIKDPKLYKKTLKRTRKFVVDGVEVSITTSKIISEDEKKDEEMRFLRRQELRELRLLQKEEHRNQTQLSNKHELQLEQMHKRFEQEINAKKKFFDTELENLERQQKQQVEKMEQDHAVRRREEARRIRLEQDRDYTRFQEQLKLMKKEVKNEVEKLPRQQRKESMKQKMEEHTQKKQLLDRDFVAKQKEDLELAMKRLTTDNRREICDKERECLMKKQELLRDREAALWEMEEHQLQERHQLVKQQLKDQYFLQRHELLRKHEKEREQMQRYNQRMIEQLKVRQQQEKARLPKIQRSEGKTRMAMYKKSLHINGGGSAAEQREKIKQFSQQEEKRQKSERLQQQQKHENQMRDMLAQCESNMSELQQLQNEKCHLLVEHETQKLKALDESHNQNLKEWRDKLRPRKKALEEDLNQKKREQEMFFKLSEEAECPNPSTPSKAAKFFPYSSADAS
Activated CDC42 kinase 1 (Homo sapiens), sequence (Q07912 whole entry, looked up): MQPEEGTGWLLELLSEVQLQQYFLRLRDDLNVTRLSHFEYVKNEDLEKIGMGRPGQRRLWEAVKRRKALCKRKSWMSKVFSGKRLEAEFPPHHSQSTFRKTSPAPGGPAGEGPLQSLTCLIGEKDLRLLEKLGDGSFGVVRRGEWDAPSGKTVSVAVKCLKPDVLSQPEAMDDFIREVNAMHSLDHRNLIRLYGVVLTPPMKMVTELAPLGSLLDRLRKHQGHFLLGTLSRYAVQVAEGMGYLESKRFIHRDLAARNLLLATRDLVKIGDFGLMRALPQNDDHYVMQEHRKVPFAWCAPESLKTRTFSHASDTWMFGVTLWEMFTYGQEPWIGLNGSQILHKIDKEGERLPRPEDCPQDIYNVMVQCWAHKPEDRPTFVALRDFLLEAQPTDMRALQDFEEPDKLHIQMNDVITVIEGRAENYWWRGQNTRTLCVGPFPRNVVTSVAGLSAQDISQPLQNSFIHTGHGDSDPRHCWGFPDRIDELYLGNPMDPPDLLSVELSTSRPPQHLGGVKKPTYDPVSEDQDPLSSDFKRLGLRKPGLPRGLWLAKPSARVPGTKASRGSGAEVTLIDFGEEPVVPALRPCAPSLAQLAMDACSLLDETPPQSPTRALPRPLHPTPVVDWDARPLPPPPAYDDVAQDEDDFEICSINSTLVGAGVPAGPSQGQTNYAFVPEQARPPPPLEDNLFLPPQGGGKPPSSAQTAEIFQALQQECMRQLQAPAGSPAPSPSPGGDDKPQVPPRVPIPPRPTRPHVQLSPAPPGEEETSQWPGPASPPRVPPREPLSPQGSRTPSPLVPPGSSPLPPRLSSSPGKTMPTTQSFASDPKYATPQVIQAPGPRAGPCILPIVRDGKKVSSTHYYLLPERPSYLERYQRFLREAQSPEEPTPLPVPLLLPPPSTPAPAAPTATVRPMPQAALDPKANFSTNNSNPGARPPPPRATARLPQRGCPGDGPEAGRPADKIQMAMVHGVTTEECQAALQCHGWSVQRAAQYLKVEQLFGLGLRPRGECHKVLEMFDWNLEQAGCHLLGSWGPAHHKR
Interferon-induced, double-stranded RNA-activated protein kinase, sequence (P19525 whole entry): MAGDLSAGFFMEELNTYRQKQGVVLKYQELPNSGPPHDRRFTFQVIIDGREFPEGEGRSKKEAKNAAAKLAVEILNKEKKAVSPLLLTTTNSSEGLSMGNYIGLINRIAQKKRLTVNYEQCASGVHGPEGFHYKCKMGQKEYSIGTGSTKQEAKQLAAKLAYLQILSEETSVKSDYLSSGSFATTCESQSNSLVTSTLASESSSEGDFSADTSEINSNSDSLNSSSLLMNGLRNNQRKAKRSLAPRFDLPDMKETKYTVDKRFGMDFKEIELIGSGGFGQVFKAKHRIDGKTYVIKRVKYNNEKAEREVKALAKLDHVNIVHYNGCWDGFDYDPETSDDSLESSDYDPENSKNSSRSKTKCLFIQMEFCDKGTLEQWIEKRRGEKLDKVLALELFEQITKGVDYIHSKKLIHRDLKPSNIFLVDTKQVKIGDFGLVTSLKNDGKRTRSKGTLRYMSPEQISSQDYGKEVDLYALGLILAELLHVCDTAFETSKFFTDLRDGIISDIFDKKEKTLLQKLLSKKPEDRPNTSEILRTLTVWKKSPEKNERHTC

What is called inhibition is the percentage by which the read-out fell short of the control. In the case of `O[C@H]1CC[C@H](Nc2nccc(-c3n[nH]c4ccccc34)n2)CC1`, the inhibition was 80% in data set [1]; 95% in [2]; 93% in [3]; less than 50% in [4]; 85% in [5].

Regarding `O[C@H]1CC[C@H](Nc2nccc(-n3ccc4ccccc43)n2)CC1`, the inhibition in data set [1], in data set [2] and in data set [4] was less than 50% in each case.

In the case of `O[C@H]1CC[C@H](Nc2nccc(-n3ncc4ccccc43)n2)CC1`, the inhibition was less than 50% in data set [1], 64% in data set [2] and less than 50% in data set [4].

Take `O[C@H]1CC[C@H](Nc2nccc(-n3nnc4ccccc43)n2)CC1`: the values for the inhibition in [1], in data set [2] and in data set [4] were less than 50%, less than 50% and 66%, respectively.

Take `O=C([C@H]1CC[C@H](Nc2nccc(-n3nnc4ccccc43)n2)CC1)N1CCOCC1`: the inhibition in data set [6], in data set [7], in data set [8] and in data set [9] was less than 50% throughout.

In general, AUC(0-inf) refers to total exposure, with the tail of the curve extrapolated. High values mean more exposure, low ones less exposure. What is called pKd is −log10 of the Kd, conventionally taken in molar units. One may read the half-life as the time needed for the level to fall by half in the phase considered. A lower half-life goes with fast loss. For orientation: IC50 means the concentration at which inhibition is half-maximal. High values mean weaker potency in that assay, low ones greater potency in that assay. For orientation: Cmax means the highest concentration seen after dosing. In the case of `CS(=O)(=O)CCCOc1cccc2c1ccn2-c1ccnc(N[C@H]2CC[C@H](C(=O)N3CCC(O)CC3)CC2)n1`, the area under the curve AUC(0-inf) in data set [10] was 0.49 µg·h/mL; in data set [15] it was 9.33 µg·h/mL; in data set [17], 1.85 µg·h/mL. Besides, the pKd was 6.06 in data set [11]; 5.55 at LIM domain kinase 2; 5.68 in data set [12]; 5.89 in data set [14]; 5.37 in data set [16]; 6.92 in data set [18]. Also, the negative-log Kd (pKd) in data set [20] was 5.32; in data set [21], 8.74; in [22] it was 5.27; in [23], 5.17; in [25], 5.49; in data set [26], 5.57. The pKd is 5.82 in [29]; 6.36 in [30]; 5.68 in data set [32]; 6.31 in [33]; 6.51 in [34]; 4.96 in data set [35]. Moreover, the microsomal CLint in data set [13] and in data set [31] was 30 µL/min/mg in each case. The inhibition in [1] is more than 85%. Moreover, the half-life in data set [19] was 2.9 h; in [24], 2.6 h. Besides, at MAP kinase p38, the half-maximal inhibitory concentration (IC50) is more than 30 µM. Further, in the data set on Rattus norvegicus, the Cmax is 0.091 µg/mL. In addition, the Papp B→A at 10 µM in data set [27] was found to be 115 nm/s. Also, the Papp A→B at 10 µM in data set [28] came out at 2 nm/s.

As to `N[C@H]1CC[C@H](Nc2nccc(-n3nnc4ccccc43)n2)CC1`, the inhibition was 98% in data set [6], less than 50% in [7], less than 50% in data set [8] and less than 50% in [9].
